Source: ChEMBL document CHEMBL4229342, “Synthesis of novel proxyphylline derivatives with dual Anti-Candida albicans and anticancer activity” (Eur J Med Chem, 2018)
pEC50, pIC50: −log10 of the molar value. In brackets after ≈: the same amount, converted by molar mass.

Columns and labels:
MCF7 [1] = experiment: Antiproliferative activity against human MCF7 cells assessed as cell viability at 25 uM after 72 hrs by MTT assay; assay type: functional; settings: MCF7, 72 h, read-out: Activity
Procedure, shortened: (§1)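 MTT viability assay in CCRF-CEM and MCF-7 cells after 72 h exposure at 25, 50, 100 and 200 µM. Results are relative to control cells without inhibitor in 0.5% DMSO. Done in triplicate; values are means ± SD of three independent experiments.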

CCRF-CEM [2] = experiment: Antiproliferative activity against human CCRF-CEM cells assessed as cell viability at 50 uM after 72 hrs by MTT assay; assay type: functional; settings: read-out: Activity; procedure, shortened: as §1
CCRF-CEM [3] = experiment: Antiproliferative activity against human CCRF-CEM cells assessed as cell viability at 25 uM after 72 hrs by MTT assay; assay type: functional; settings: read-out: Activity; procedure, shortened: as §1
CCRF-CEM [4] = experiment: Antiproliferative activity against human CCRF-CEM cells after 72 hrs by MTT assay; assay type: functional, cell-based
Procedure, shortened: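 EC50 was derived from a repeat 72 h MTT assay in CCRF-CEM or MCF-7 cells. It is the concentration killing 50% of tumour cells compared with control cells incubated without inhibitor in 0.5% DMSO.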

Candida albicans [5] = experiment: Growth inhibition of Candida albicans ATCC 90028 at 16 ug/ml incubated for 48 hrs at 35 degC by broth microdilution method relative to control; assay type: functional; settings: ATCC 90028, 48 h, read-out: GI
CCRF-CEM [6] = experiment: Antiproliferative activity against human CCRF-CEM cells assessed as cell viability at 100 uM after 72 hrs by MTT assay; assay type: functional; settings: read-out: Activity; procedure, shortened: as §1
Candida albicans [7] = experiment: Growth inhibition of Candida albicans ATCC 90028 at 8 ug/ml incubated for 4 hrs at 35 degC by broth microdilution method relative to control; assay type: functional; settings: ATCC 90028, 4 h, read-out: GI
Candida albicans [8] = experiment: Growth inhibition of Candida albicans ATCC 90028 at 8 ug/ml incubated for 48 hrs at 35 degC by broth microdilution method relative to control; assay type: functional; settings: ATCC 90028, 48 h, read-out: GI
CCRF-CEM [9] = experiment: Antiproliferative activity against human CCRF-CEM cells assessed as cell viability at 200 uM after 72 hrs by MTT assay; assay type: functional; settings: read-out: Activity; procedure, shortened: as §1
Candida albicans [10] = experiment: Growth inhibition of Candida albicans ATCC 90028 at 0.25 ug/ml incubated for 18 hrs at 35 degC by broth microdilution method relative to control; assay type: functional; settings: ATCC 90028, 18 h, read-out: GI
Candida albicans [11] = experiment: Growth inhibition of Candida albicans ATCC 90028 at 1 ug/ml incubated for 4 hrs at 35 degC by broth microdilution method relative to control; assay type: functional; settings: ATCC 90028, 4 h, read-out: GI
MCF7 [12] = experiment: Antiproliferative activity against human MCF7 cells assessed as cell viability at 200 uM after 72 hrs by MTT assay; assay type: functional; settings: MCF7, 72 h, read-out: Activity; procedure, shortened: as §1
Candida albicans [13] = experiment: Growth inhibition of Candida albicans ATCC 90028 at 2 ug/ml incubated for 18 hrs at 35 degC by broth microdilution method relative to control; assay type: functional; settings: ATCC 90028, 18 h, read-out: GI
Candida albicans [14] = experiment: Growth inhibition of Candida albicans ATCC 90028 at 0.0625 ug/ml incubated for 18 hrs at 35 degC by broth microdilution method relative to control; assay type: functional; settings: ATCC 90028, 18 h, read-out: GI
Candida albicans [15] = experiment: Growth inhibition of Candida albicans ATCC 90028 at 8 ug/ml incubated for 18 hrs at 35 degC by broth microdilution method relative to control; assay type: functional; settings: ATCC 90028, 18 h, read-out: GI
Candida albicans [16] = experiment: Growth inhibition of Candida albicans ATCC 90028 at 0.5 ug/ml incubated for 18 hrs at 35 degC by broth microdilution method relative to control; assay type: functional; settings: ATCC 90028, 18 h, read-out: GI
Vero [17] = experiment: Cytotoxicity in African green monkey Vero cells incubated for 18 hrs by XTT assay; assay type: cell-based; settings: Chlorocebus sabaeus
Candida albicans [18] = experiment: Growth inhibition of Candida albicans ATCC 90028 at 1 ug/ml incubated for 18 hrs at 35 degC by broth microdilution method relative to control; assay type: functional; settings: ATCC 90028, 18 h, read-out: GI
MCF7 [19] = experiment: Antiproliferative activity against human MCF7 cells assessed as cell viability at 100 uM after 72 hrs by MTT assay; assay type: functional; settings: MCF7, 72 h, read-out: Activity; procedure, shortened: as §1
Vero [20] = experiment: Cytotoxicity in African green monkey Vero cells up to 64 ug/ml incubated for 3 to 18 hrs by XTT assay; assay type: cell-based; settings: chlorocebus sabaeus
Candida albicans [21] = experiment: Growth inhibition of Candida albicans ATCC 90028 at 0.125 ug/ml incubated for 18 hrs at 35 degC by broth microdilution method relative to control; assay type: functional; settings: ATCC 90028, 18 h, read-out: GI
MCF7 [22] = experiment: Antiproliferative activity against human MCF7 cells assessed as cell viability at 50 uM after 72 hrs by MTT assay; assay type: functional; settings: MCF7, 72 h, read-out: Activity; procedure, shortened: as §1
Candida albicans [23] = experiment: Fungicidal activity against Candida albicans ATCC 90028 assessed as drug level causing 3 fold reduction in bacterial count after 48 hrs at 35 degC; assay type: functional; settings: ATCC 90028, 48 h
Candida albicans [24] = experiment: Growth inhibition of Candida albicans ATCC 90028 at 0.125 ug/ml incubated for 4 hrs at 35 degC by broth microdilution method relative to control; assay type: functional; settings: ATCC 90028, 4 h, read-out: GI
Candida albicans [25] = experiment: Growth inhibition of Candida albicans ATCC 90028 at 0.25 ug/ml incubated for 4 hrs at 35 degC by broth microdilution method relative to control; assay type: functional; settings: ATCC 90028, 4 h, read-out: GI
Candida albicans [26] = experiment: Growth inhibition of Candida albicans ATCC 90028 at 4 ug/ml incubated for 18 hrs at 35 degC by broth microdilution method relative to control; assay type: functional; settings: ATCC 90028, 18 h, read-out: GI
Candida albicans [27] = experiment: Fungicidal activity against Candida albicans ATCC 90028 assessed as log reduction in cell viability at 16 ug/ml after 48 hrs at 35 degC; assay type: functional
Procedure, shortened: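 MFC assay on C. albicans ATCC 90028 following M27-A3, at the molar equivalent of 16 µg/mL. CFU of treated cells were compared with CFU of the untreated inoculum. Activity is given as lg R = lg CFU/mL control − lg CFU/mL treated, and lg R ≥3 was defined as fungicidal. Values are means of two independent experiments.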

Candida albicans [28] = experiment: Growth inhibition of Candida albicans ATCC 90028 at 0.0625 ug/ml incubated for 4 hrs at 35 degC by broth microdilution method relative to control; assay type: functional; settings: ATCC 90028, 4 h, read-out: GI
Candida albicans [29] = experiment: Growth inhibition of Candida albicans ATCC 90028 at 2 ug/ml incubated for 4 hrs at 35 degC by broth microdilution method relative to control; assay type: functional; settings: ATCC 90028, 4 h, read-out: GI
Candida albicans [30] = experiment: Growth inhibition of Candida albicans ATCC 90028 at 16 ug/ml incubated for 18 hrs at 35 degC by broth microdilution method relative to control; assay type: functional; settings: ATCC 90028, 18 h, read-out: GI
Candida albicans [31] = experiment: Growth inhibition of Candida albicans ATCC 90028 at 0.5 ug/ml incubated for 4 hrs at 35 degC by broth microdilution method relative to control; assay type: functional; settings: ATCC 90028, 4 h, read-out: GI

CC(Cn1cnc2c1c(=O)n(C)c(=O)n2C)OCc1cn(CCCn2cnc3c(Br)c(Br)c(Br)c(Br)c32)nn1 (stereo unspecified)
viability at 25 µM (MCF7 [1]): 74.5% | viability at 50 µM (CCRF-CEM [2]): 0% | viability at 25 µM (CCRF-CEM [3]): 0% | pEC50 (CCRF-CEM [4]): 5.20 | inhibition of growth at 16 µg/mL (Candida albicans [5]): 100% | viability at 100 µM (CCRF-CEM [6]): 0% | inhibition of growth at 8 µg/mL (Candida albicans [7]): 99% | inhibition of growth at 8 µg/mL (Candida albicans [8]): 99.2% | viability at 200 µM (CCRF-CEM [9]): 0% | inhibition of growth at 0.25 µg/mL (Candida albicans [10]): 100% | inhibition of growth at 1 µg/mL (Candida albicans [11]): 99.2% | viability at 200 µM (MCF7 [12]): 4.1% | inhibition of growth at 2 µg/mL (Candida albicans [13]): 100% | inhibition of growth at 0.0625 µg/mL (Candida albicans [14]): 99.7% | inhibition of growth at 8 µg/mL (Candida albicans [15]): 99.9% | inhibition of growth at 0.5 µg/mL (Candida albicans [16]): 99.6% | pIC50 (Vero [17]): ≤ 3.55 | inhibition of growth at 1 µg/mL (Candida albicans [18]): 100% | viability at 100 µM (MCF7 [19]): 2% | Activity (Vero [20]): Non-Toxic | inhibition of growth at 0.125 µg/mL (Candida albicans [21]): 100% | viability at 50 µM (MCF7 [22]): 29.7% | MFC (Candida albicans [23]): 36 µM (≈ 28.6 µg/mL) | inhibition of growth at 0.125 µg/mL (Candida albicans [24]): 99.6% | inhibition of growth at 0.25 µg/mL (Candida albicans [25]): 99.6% | inhibition of growth at 4 µg/mL (Candida albicans [26]): 99.9% | log(activity) (Candida albicans [27]): 8 | inhibition of growth at 0.0625 µg/mL (Candida albicans [28]): 99.3% | inhibition of growth at 2 µg/mL (Candida albicans [29]): 99.2% | inhibition of growth at 16 µg/mL (Candida albicans [30]): 99.9% | inhibition of growth at 0.5 µg/mL (Candida albicans [31]): 99%
